Laboratory results: ChEMBL document CHEMBL1157285, “Antimalarial compounds from Grewia bilamellata” (J Nat Prod, 2006)

How the values were obtained:
[1] = tested on: Plasmodium falciparum; assay: Antimalarial activity against Plasmodium falciparum W2 by [3H]hypoxanthine uptake; format: functional, organism-based
Procedure, shortened: (§1)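 Cultured P. falciparum clones tested, parasite-specific [3H]hypoxanthine incorporation measured; zero-drug wells set as 100% incorporation. IC50 (50% inhibition of incorporation) fitted by nonlinear regression; pure compounds with IC50 < 10 µg/mL counted as active. Extract values expressed in µg/mL.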

[2] = tested on: Plasmodium falciparum; assay: Antimalarial activity against Plasmodium falciparum D6 by [3H]hypoxanthine uptake; format: functional, organism-based; procedure, shortened: as §1
[3] = Cytotoxicity against human KB cells by SRB assay; format: cell-based; details: read-out: ED50 (the source's name)
Procedure, shortened: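 Human oral epidermoid carcinoma KB cells stained with sulforhodamine B; ED50 from nonlinear regression of percent survival against compound concentration. ED50 of 50 µM or above taken as noncytotoxic; extract values in µg/mL.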

[4] = Selectivity index, ratio of ED50 for human KB cells to IC50 for Plasmodium falciparum W2; format: functional
Procedure, shortened: (§2)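 Selectivity index computed as ED50 in KB cells (SRB survival assay) divided by IC50 against the P. falciparum clone from [3H]hypoxanthine incorporation, both fitted by nonlinear regression.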

[5] = Selectivity index, ratio of ED50 for human KB cells to IC50 for Plasmodium falciparum D6; format: functional; procedure, shortened: as §2

CC(C)(O)[C@@H]1CC[C@]2(C)CC[C@]3(C)[C@H](CC[C@@H]4[C@@]5(C)CC[C@@H](O)C(C)(C)[C@@H]5CC[C@]43C)[C@@H]12
IC50 [1]: 19.1 µM
IC50 [2]: 19.8 µM
CC50 [3]: > 90 µM
Selectivity Index [4]: >4.7
Selectivity Index [5]: >4.5

CC1(C)CC[C@]2(C(=O)O)CC[C@]3(C)C(=CC[C@@H]4[C@@]5(C)C[C@@H](O)[C@H](O)C(C)(C)[C@@H]5CC[C@]43C)[C@@H]2C1 [MASLINIC ACID]
IC50 [1]: 8.6 µM
IC50 [2]: 21.1 µM
CC50 [3]: 51.5 µM
Selectivity Index [4]: 5.9
Selectivity Index [5]: 2.4

COC1=CC(=O)C=C(OC)C1(O)CC(C)=O
IC50 [1]: 23 µM
IC50 [2]: 42.2 µM
CC50 [3]: 169 µM
Selectivity Index [4]: 7.3
Selectivity Index [5]: 4

COc1cc([C@@H]2Oc3cc4ccc(=O)oc4cc3O[C@H]2CO)cc(O)c1O [GREWIN]
IC50 [1]: 5.5 µM
IC50 [2]: 11.2 µM
CC50 [3]: > 108 µM
Selectivity Index [4]: >19.7
Selectivity Index [5]: >9.6

COc1cc([C@@H]2Oc3cc(/C=C/CO)cc(OC)c3O[C@H]2CO)cc(OC)c1O [NITIDANIN]
IC50 [1]: 18.4 µM
IC50 [2]: 21.2 µM
CC50 [3]: > 99 µM
Selectivity Index [4]: >5.4
Selectivity Index [5]: >4.6

CCN(CC)CCCC(C)Nc1ccnc2cc(Cl)ccc12 (stereo unspecified) [CHLOROQUINE]
CC50 [3]: 30.8 µM
